ChEMBL document CHEMBL2046305, “Discovery of selective menaquinone biosynthesis inhibitors against Mycobacterium tuberculosis” (J Med Chem, 2012)
In brackets after ≈: the same amount, converted by molar mass. Activity calls are given as the source filed them. The rule behind the calls is not given here.

Columns and labels:
[1] = system: Mycobacterium tuberculosis; experiment: Antibacterial activity against Mycobacterium tuberculosis H37Rv ATCC 27294 by microplate alamar blue assay; assay type: functional
Procedure, shortened: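 Colorimetric microplate assay run under aerobic conditions; growth scored by the colour change of resazurin. Compounds showing at least 90% inhibition in a preliminary screen were retested at lower concentrations to give the MIC.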

Escherichia coli [2] = experiment: Growth inhibition of Escherichia coli Seattle ATCC 25922 at 5 to 10 ug/ml by microplate alamar blue assay; assay type: functional, organism-based
Staphylococcus aureus [3] = experiment: Inhibition of Staphylococcus aureus MenA using [3H]farnesyl and DHNA as substrate at 100 uM after 2 hrs
Procedure, shortened: (§1)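 Membrane fraction from mid-log cultures in 7H9/OADC, washed in saline, sonicated in MOPS pH 8/sucrose/MgCl2/2-mercaptoethanol buffer, spun 15,000 g then 200,000 g; the fraction was the enzyme source. DHNA (500 μM stock), MgCl2, 0.1% CHAPS, Tris pH 8, farnesyl diphosphate (200 μM stock) and inhibitor, 2 h at 37 °C. Quenched with 0.1 M AcOH/MeOH, extracted with hexanes, DMMK measured.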

[4] = Inhibition of Mycobacterium tuberculosis MenA using [3H]farnesyl and DHNA as substrate after 2 hrs; procedure, shortened: as §1
Escherichia coli [5] = experiment: Antibacterial activity against Escherichia coli Seattle ATCC 25922 at 12.5 ug/ml by oxygen consumption assay; assay type: functional, organism-based
[6] = system: Mycobacterium tuberculosis; experiment: Ratio of MIC for rifampicin to compound MIC for non-replicating Mycobacterium tuberculosis H37Rv ATCC 27294 by low oxygen recovery assay; assay type: functional
[7] = system: Mycobacterium tuberculosis; experiment: Inhibition of Mycobacterium tuberculosis MenA using [3H]farnesyl and DHNA as substrate at 100 uM after 2 hrs; procedure, shortened: as §1
Vero = experiment: Cytotoxicity against african green monkey Vero cells after 72 hrs by MTT assay; assay type: cell-based; conditions: Chlorocebus sabaeus
Procedure, shortened: (§2)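 Cell viability after 72 h exposure, tested at 10 times the H37Rv MIC; read-out was cellular conversion of MTT into formazan.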

[8] = system: Mycobacterium tuberculosis; experiment: Antibacterial activity against non-replicating Mycobacterium tuberculosis H37Rv ATCC 27294 by low oxygen recovery assay; assay type: functional
[9] = system: Mycolicibacterium smegmatis; experiment: Antibacterial activity against Mycobacterium smegmatis by microplate alamar blue assay; assay type: functional
HepG2 = experiment: Cytotoxicity against human HepG2 cells after 72 hrs by MTT assay; assay type: cell-based; conditions: HepG2, 72 h; procedure, shortened: as §2
Escherichia coli [10] = experiment: Growth inhibition of Escherichia coli Seattle ATCC 25922 at 5 to 10 ug/ml by microplate alamar blue assay in presence of 50 uM VK2; assay type: functional, organism-based
Procedure, shortened: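 E. coli grown with inhibitor under anaerobic conditions; rescue tested by supplementing with menaquinone (VK2, 50 μM).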

[11] = system: Mycobacterium intracellulare; experiment: Antibacterial activity against Mycobacterium intracellulare ATCC 15984 by microplate alamar blue assay; assay type: functional
Staphylococcus aureus [12] = experiment: Antibacterial activity against Staphylococcus aureus Seattle 1945 ATCC 25923 by agar plate diffusion method; assay type: functional
Staphylococcus aureus [13] = experiment: Bactericidal activity against Staphylococcus aureus; assay type: functional
[14] = system: Mycobacterium tuberculosis; experiment: Bactericidal activity against Mycobacterium tuberculosis; assay type: functional
[15] = Selectivity ratio of IC50 for human HepG2 cells to IC50 for Mycobacterium tuberculosis […]; assay type: ADME, cell-based; conditions: read-out: Ratio IC50
[16] = Selectivity ratio of IC50 for african green monkey Vero cells to IC50 for Mycobacterium tuberculosis […]; assay type: ADME, cell-based; conditions: read-out: Ratio IC50

## CCCCCC[C@H](CN1CCC(COc2cccc(C(=O)c3ccc(Cl)cc3)c2)CC1)OC(N)=O
[1]
  MIC: 2.31 µg/mL (≈ 4.61 µM)
Escherichia coli [2]
  growth inhibition (GI): Active
Staphylococcus aureus [3]
  inhibition: inactive
[4]
  IC50: 1.5 µM
Escherichia coli [5]
  Activity: Active
[6]
  Ratio: 1.7
[7]
  inhibition: Active
Vero
  IC50: 7.5 µg/mL (≈ 15 µM)
[8]
  MIC: 0.85 µg/mL (≈ 1.7 µM)
[9]
  MIC: 6.5 µg/mL (≈ 13 µM)
HepG2
  IC50: 7.5 µg/mL (≈ 15 µM)
Escherichia coli [10]
  growth inhibition (GI): inactive
[11]
  MIC: 6.5 µg/mL (≈ 13 µM)
Staphylococcus aureus [12]
  MIC: > 60 µg/mL

## O=C(c1ccc(Cl)cc1)c1ccc(OCc2cccc(CN3CCC(N4CCCCC4)CC3)c2)cc1Cl
Staphylococcus aureus [13]
  MIC: 15.5 µg/mL (≈ 28.8 µM)
[14]
  MIC: 8 µg/mL (≈ 14.9 µM)

## C=CCN(C)CCCCCCCCOc1ccc(C(=O)c2ccc(Cl)cc2)c(Cl)c1
Staphylococcus aureus [13]
  MIC: 15.5 µg/mL (≈ 34.6 µM)
[14]
  MIC: 0.5 µg/mL (≈ 1.11 µM)

## COc1ccc(CCNC(CO)c2cccc(COc3cccc(C(=O)c4ccc(Cl)cc4)c3)c2)cc1 (racemic)
[1]
  MIC: 12.5 µg/mL (≈ 24.2 µM)
Escherichia coli [2]
  growth inhibition (GI): Active
Staphylococcus aureus [3]
  inhibition: inactive
[4]
  IC50: 15 µM
Staphylococcus aureus [13]
  MIC: > 50 µg/mL
[7]
  inhibition: Active
[8]
  MIC: 3 µg/mL (≈ 5.81 µM)
[14]
  MIC: 8 µg/mL (≈ 15.5 µM)
Escherichia coli [10]
  growth inhibition (GI): inactive
Staphylococcus aureus [12]
  MIC: > 60 µg/mL

## CC(C)=CC(O)C/C(C)=C/CC/C(C)=C/Cc1c(C)n(O)c2ccccc2c1=O (centres undefined) [AURACHIN RE]
Staphylococcus aureus [13]
  MIC: 3.1 µg/mL (≈ 7.84 µM)
[14]
  MIC: 25 µg/mL (≈ 63.2 µM)

## CCCCC(O)CN1CCC(COc2ccc(C(=O)c3ccc(Cl)cc3)c(Cl)c2)CC1 (racemic)
[1]
  MIC: 6.25 µg/mL (≈ 13.5 µM)
Escherichia coli [2]
  growth inhibition (GI): Active
Staphylococcus aureus [3]
  inhibition: inactive
[4]
  IC50: 15 µM
Staphylococcus aureus [13]
  MIC: > 50 µg/mL
[7]
  inhibition: Active
[8]
  MIC: 2.82 µg/mL (≈ 6.07 µM)
[14]
  MIC: 0.5 µg/mL (≈ 1.08 µM)
Escherichia coli [10]
  growth inhibition (GI): inactive
Staphylococcus aureus [12]
  MIC: > 60 µg/mL

## CCCCCC[C@@H](CN1CCC(COc2ccc(C(=O)c3ccc(Cl)cc3)c(Cl)c2)CC1)OC(N)=O
[1]
  MIC: 1.5 µg/mL (≈ 2.8 µM)
Escherichia coli [2]
  growth inhibition (GI): Active
Staphylococcus aureus [3]
  inhibition: inactive
[4]
  IC50: 1.5 µM
Escherichia coli [5]
  Activity: Active
[7]
  inhibition: Active
[8]
  MIC: 1.45 µg/mL (≈ 2.71 µM)
Escherichia coli [10]
  growth inhibition (GI): inactive
Staphylococcus aureus [12]
  MIC: > 60 µg/mL

## CCCCC(O)CN1CCC(COc2cccc(C(=O)c3ccc(Cl)cc3)c2)CC1 (racemic)
[1]
  MIC: 12.5 µg/mL (≈ 29.1 µM)
Escherichia coli [2]
  growth inhibition (GI): Active
Staphylococcus aureus [3]
  inhibition: inactive
[4]
  IC50: 15 µM
Staphylococcus aureus [13]
  MIC: > 50 µg/mL
[7]
  inhibition: Active
[8]
  MIC: 5.2 µg/mL (≈ 12.1 µM)
[14]
  MIC: 8 µg/mL (≈ 18.6 µM)
Escherichia coli [10]
  growth inhibition (GI): inactive
Staphylococcus aureus [12]
  MIC: > 60 µg/mL

## CCCCCCCC(O)c1cccc(CN2CCC(COc3cccc(C(=O)c4ccc(Cl)cc4)c3)CC2)c1 (racemic)
[1]
  MIC: 12.5 µg/mL (≈ 22.8 µM)
Escherichia coli [2]
  growth inhibition (GI): Active
Staphylococcus aureus [3]
  inhibition: inactive
[4]
  IC50: 15 µM
Staphylococcus aureus [13]
  MIC: > 50 µg/mL
[7]
  inhibition: Active
[8]
  MIC: 1.88 µg/mL (≈ 3.43 µM)
[14]
  MIC: 8 µg/mL (≈ 14.6 µM)
Escherichia coli [10]
  growth inhibition (GI): inactive
Staphylococcus aureus [12]
  MIC: > 60 µg/mL

## O=C(c1ccc(Cl)cc1)c1ccc(OC/C=C/COCCCNCCc2ccc(F)cc2)cc1Cl
Staphylococcus aureus [13]
  MIC: 0.5 µg/mL (≈ 0.968 µM)
[14]
  MIC: 8 µg/mL (≈ 15.5 µM)

## CCCCCC[C@H](CN1CCC(COc2cccc(/C(=N\OC)c3ccc(Cl)cc3)c2)CC1)OC(N)=O
[1]
  MIC: 2.31 µg/mL (≈ 4.36 µM)
Escherichia coli [2]
  growth inhibition (GI): Active
Staphylococcus aureus [3]
  inhibition: inactive
[15]
  selectivity ratio: > 10
[4]
  IC50: 1.2 µM
[7]
  inhibition: Active
Vero
  IC50: 25 µg/mL (≈ 47.2 µM)
[8]
  MIC: 0.85 µg/mL (≈ 1.6 µM)
[9]
  MIC: 6.5 µg/mL (≈ 12.3 µM)
[16]
  selectivity ratio: > 10
HepG2
  IC50: 25 µg/mL (≈ 47.2 µM)
Escherichia coli [10]
  growth inhibition (GI): inactive
[11]
  MIC: 6.5 µg/mL (≈ 12.3 µM)
Staphylococcus aureus [12]
  MIC: > 60 µg/mL

## CCCCCC[C@H](O)CN1CCC(COc2cccc(C(=O)c3ccc(Cl)cc3)c2)CC1
[1]
  MIC: 12.5 µg/mL (≈ 27.3 µM)
Escherichia coli [2]
  growth inhibition (GI): Active
Staphylococcus aureus [3]
  inhibition: inactive
[4]
  IC50: 16 µM
[7]
  inhibition: Active
[8]
  MIC: 4.91 µg/mL (≈ 10.7 µM)
Escherichia coli [10]
  growth inhibition (GI): inactive
Staphylococcus aureus [12]
  MIC: > 60 µg/mL

## CCCCCCC[C@H](O)c1cccc(CN2CCC(COc3ccc(/C(=N\OC)c4ccc(Cl)cc4)c(Cl)c3)CC2)c1
[1]
  MIC: 12.5 µg/mL (≈ 20.4 µM)
Escherichia coli [2]
  growth inhibition (GI): Active
Staphylococcus aureus [3]
  inhibition: inactive
[4]
  IC50: 20 µM
[7]
  inhibition: Active
[8]
  MIC: 5.54 µg/mL (≈ 9.06 µM)
Escherichia coli [10]
  growth inhibition (GI): inactive
Staphylococcus aureus [12]
  MIC: > 60 µg/mL

## COc1ccc(CCNCCCOCCCCOc2ccc(C(=O)c3ccc(Cl)cc3)c(Cl)c2)cc1
Staphylococcus aureus [13]
  MIC: 0.5 µg/mL (≈ 0.943 µM)
[14]
  MIC: 15.5 µg/mL (≈ 29.2 µM)

## CCCCCCCC(O)c1cccc(CN2CCC(COc3ccc(C(=O)c4ccc(Cl)cc4)c(Cl)c3)CC2)c1 (racemic)
[1]
  MIC: 12.5 µg/mL (≈ 21.5 µM)
Escherichia coli [2]
  growth inhibition (GI): Active
Staphylococcus aureus [3]
  inhibition: inactive
[4]
  IC50: 20 µM
Staphylococcus aureus [13]
  MIC: > 50 µg/mL
[7]
  inhibition: Active
[8]
  MIC: 1.88 µg/mL (≈ 3.23 µM)
[14]
  MIC: 8 µg/mL (≈ 13.7 µM)
Escherichia coli [10]
  growth inhibition (GI): inactive
Staphylococcus aureus [12]
  MIC: > 60 µg/mL

## CCCCCCC[C@@H](O)c1cccc(CN2CCC(COc3ccc(C(=O)c4ccc(Cl)cc4)c(Cl)c3)CC2)c1
[1]
  MIC: 12.5 µg/mL (≈ 21.5 µM)
Escherichia coli [2]
  growth inhibition (GI): Active
Staphylococcus aureus [3]
  inhibition: inactive
[4]
  IC50: 15 µM
[7]
  inhibition: Active
[8]
  MIC: 1.46 µg/mL (≈ 2.51 µM)
Escherichia coli [10]
  growth inhibition (GI): inactive
Staphylococcus aureus [12]
  MIC: > 60 µg/mL

## CCCC[C@@H](O)CN1CCC(COc2cccc(C(=O)c3ccc(Cl)cc3)c2)CC1
[1]
  MIC: 6.2 µg/mL (≈ 14.4 µM)
Escherichia coli [2]
  growth inhibition (GI): Active
Staphylococcus aureus [3]
  inhibition: inactive
[4]
  IC50: 17 µM
[7]
  inhibition: Active
[8]
  MIC: 4.91 µg/mL (≈ 11.4 µM)
Escherichia coli [10]
  growth inhibition (GI): inactive
Staphylococcus aureus [12]
  MIC: > 60 µg/mL
